We go through 98 compounds from ChEMBL document CHEMBL4513216, “Probing the Open Global Health Chemical Diversity Library for Multistage-Active Starting Points for Next-Generation Antimalarials” (ACS Infect Dis, 2020).

This data set can be described thus: Toxicity liver stage against HepG2, at 10uM. The format is cell-based. Further details: test concentration 10 uM, cell line HepG2-A16-CD81EGFP. Conditions: human, HepG2-A16-CD81EGFP cells; read-out: INHIBITION
In outline: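 Uninfected HepG2-A16-CD81EGFP cells, 3 × 10^3 per well, 1536-well, plated on prespotted compound at 10 μM final, parasite-free screening media added to match infected plates; puromycin 10 μM positive, DMSO 0.5% negative; run in parallel with 48 h PbLuc assay at 37 °C, 5% CO2; viability by CellTiter-Glo luminescence, normalized to controls.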
For the compound `CCOCC1CN(CC2CC2)Cc2cnn(C)c21` (stereo not drawn), the cytotoxicity at 10 µM was -90.4%.
For `O=C(NCC1CCCCC1)N1C[C@@H]2C[C@@H]1CN2` the value was -7.78%; for `COc1cccc2c1ccn2CCC(=O)N1CCCC(C(=O)O)C1` (stereo not drawn), 2.11%; for `c1ccc(CN2CCN(c3ccc4nncn4n3)CC2)nc1`, -1.1%.
For `CC(C)(C)c1cnc(CN2C(=O)CC3(CCSC3)C2=O)o1` (stereo not drawn) the value was 7.28%.
For the compound `O=C(NCc1nncn1C1CC1)c1ccccc1OCC1CC1`, the cytotoxicity at 10 µM was 3.36%.
Regarding `O=S(=O)(NC1CCOC1)c1ccc(C(F)(F)F)nc1` (stereo not drawn), the cytotoxicity at 10 µM amounted to 8.16%.
The same measure for `CC(C)c1nnc2n1CCN(C(=O)c1ccnc(-n3ccnc3)c1)C2`: -29%; for `COc1cccc2c1OCC(C(=O)N1CCN(CCS(C)(=O)=O)CC1)C2` (stereo not drawn): 1.28%.
The same measure for `Cc1nc(CN(C)C2CCCN(c3ccccc3)C2)no1` (stereo not drawn): -6.9%.
In the case of `COc1ccccc1NC(=O)NC1(c2noc(CN(C)C)n2)CCCC1`, the cytotoxicity at 10 µM is -5.22%.
The same measure for `N#Cc1ccc(CNCCn2cccn2)c(F)c1`: -4.22%; for `O=C1CO[C@H]2CN(Cc3cccnc3)C[C@H]2N1`: -4%; for `COc1ccc(OC)c(NC(=O)NCC(O)c2ccc(F)c(F)c2)c1` (stereo not drawn): 0.746%.
As to `O=C(c1cccn1Cc1cccs1)N1CCC(C(=O)N2CCCC2)CC1`, the cytotoxicity at 10 µM was -1.23%.
`Cc1cnn(-c2cccc(N3CCCCC3)n2)c1`: the cytotoxicity at 10 µM amounted to 0.247%.
The same measure for `Cc1ccc(NC(=O)N2CCC3(CCC(C(=O)N(C)C)O3)CC2)cc1` (stereo not drawn): -99.2%.
For `Cc1ccc(NC(=O)C2CSCN2C(=O)c2cc[nH]n2)c(C)c1` (stereo not drawn) the value was -6.1%.
The same measure for `CCCNC(=O)C(C)Nc1cccc(Oc2ccc(C#N)cn2)c1` (stereo not drawn): -7.99%; for `CCC(=O)c1ccc(OCC(=O)NC(C)c2ncnn2CC)cc1` (stereo not drawn): 1.9%; for `CCc1nc(CNc2ccc(C(=O)NCc3ccco3)cc2C)no1`: 2.4%.
On to `Cc1ccc(CC2COc3ccccc3C2)c(N)n1` (stereo not drawn), for which the cytotoxicity at 10 µM was -7.12%.
Take `CN(C)CC(=O)N1CC2(CCN(C(=O)Nc3ccccc3)C2)C1`: the cytotoxicity at 10 µM is 4.17%.
The same measure for `Cc1cc(C(=O)Nc2cnn(CC(=O)NC3CCCC3)c2)c(C)s1`: 3.07%.
`CC(=O)Nc1ncc(-c2ccc(C)cc2)[nH]1`: the cytotoxicity at 10 µM was -4.63%.
As for `COC(=O)N1CCCCC1C(=O)N1CCN(c2cccnc2)CC1` (stereo not drawn), the cytotoxicity at 10 µM is -10.6%.
On to `CCc1ncncc1C(=O)N1CCCN(Cc2ccc(C#N)cc2)CC1`, for which the cytotoxicity at 10 µM was -2.91%.
Consider `N#Cc1ccc(CN2CCCC3(Cc4ccccc4CNC3=O)C2)cc1` (stereo not drawn), for which the cytotoxicity at 10 µM worked out at 11.8%.
Turning to `O=C(NCCCC(=O)N1Cc2ccccc2C1)NCc1nccs1`, the cytotoxicity at 10 µM was -1.37%.
Turning to `Cc1cccc(NC(=O)CNC(=O)Cn2ncc(Cl)c(Cl)c2=O)c1C`, the cytotoxicity at 10 µM worked out at 12.7%.
For `CCCNC(=O)c1nc2c(o1)CN(C(=O)CN(C)C)C2`, the cytotoxicity at 10 µM came out at 0.0773%.
On to `Cc1cc(C)n(CC2CCCN2C(=O)c2cccnc2N(C)C)n1` (stereo not drawn), for which the cytotoxicity at 10 µM was -3.56%.
For `CCN(CC)CCNC(=O)C(C)OCC(F)(F)F` (stereo not drawn) the value was 4.23%; for `NCCn1nc(C2CCN(Cc3ccccc3)C2)c2nccnc21` (stereo not drawn), 0.975%.
For `CN1CCOCC12CCN(c1nncs1)CC2`, the cytotoxicity at 10 µM was determined as 8.16%.
For `CC(C)n1nc(CN2CCCC2=O)c2c1CN(C(=O)c1ccco1)C2`, the cytotoxicity at 10 µM was determined as 5.35%.
For `O=C(NCCN1CCOC1=O)c1ccc2sccc2c1`, the cytotoxicity at 10 µM worked out at 12.9%.
Turning to `O=C(c1cccs1)N1CCC2(CC1)CCN(S(=O)(=O)C1CC1)CC2`, the cytotoxicity at 10 µM was -106%.
For `Cc1cc(C(=O)NCc2c(C)nn(C)c2C)nc(N2CCOCC2)n1` the value was 0.0436%; for `CCSc1ncc(CN2CCN(c3nc(C)cnc3C)CC2)cn1`, 5.84%; for `CCc1csc(CNc2nc3c(s2)c(C)nn3C)n1`, -35.5%.
The same measure for `CS(=O)(=O)N[C@@H]1COC[C@@H]2CN(Cc3ccco3)C[C@@H]21`: -1.43%.
`CS(=O)(=O)N1CC[C@@H]2OC(COCC(=O)N3CCCC3)CC[C@@H]21` (stereo partly drawn): the cytotoxicity at 10 µM worked out at 1.56%.
For `Cc1cccc(S(=O)(=O)NC(=O)CN(C)Cc2ccccc2)c1` the value was -14.3%; for `Cc1ccc2nc(CN3CCCC3c3cccnc3)cc(O)c2c1` (stereo not drawn), 3.16%; for `C1CN(CCN2CCOCC2)CCN1`, -11.5%.
The same measure for `Cn1nc(Cn2cccc2)c2c1CN(Cc1ccsc1)C2`: -133%.
For `O=C(NC[C@]1(O)CCN(Cc2ccsc2)C[C@H]1O)c1c[nH]cn1` the value was 0.514%; for `OCC1(CCOc2ccccc2)CCCN(c2ccc(Cl)cn2)C1` (stereo not drawn), 7.52%; for `O=C(CCCc1nc2ccccc2[nH]1)N1CCCC1c1ccncc1` (stereo not drawn), 3.79%.
As for `O=C(NCc1ccccc1)N1CCC2(CC(=O)N(c3ccsc3)C2)C1` (stereo not drawn), the cytotoxicity at 10 µM was -9.64%.
`CC(=O)Nc1ccc(CNCc2cccnc2N(C)C)cc1`: the cytotoxicity at 10 µM was -7.49%.
Turning to `CC(C)CN1C[C@H]2CCN(C(=O)c3ccccn3)CC[C@H]2S1(=O)=O`, the cytotoxicity at 10 µM was determined as 0.582%.
Take `Cc1ccc2c(cnn2CCC(=O)NCc2csc(C)n2)c1`: the cytotoxicity at 10 µM turned out to be 1.14%.
`CC(C)N(CCCNC(=O)C1CC1)S(C)(=O)=O`: the cytotoxicity at 10 µM is -5.55%.
With `Cn1ccnc1CNc1c(F)cccc1-n1cccn1`, the cytotoxicity at 10 µM is -5.2%.
Turning to `CC(Cn1cccn1)NCc1nc(-c2cccnc2)no1` (stereo not drawn), the cytotoxicity at 10 µM was -0.813%.
Regarding `COCc1nnc(-c2cccc(C(=O)N(C)CC(C)(C)C)c2)o1`, the cytotoxicity at 10 µM is -11.1%.
For `Cc1cnn(CCNCc2cc(C#N)ccc2F)c1` the value was -10.1%; for `O=C(Cn1ccc2ccccc21)NCc1cc(N2CCOCC2)ncn1`, 4.44%.
Turning to `O=C(NCC1CC1)c1cnc(-c2ccccc2)nc1`, the cytotoxicity at 10 µM was 7.5%.
On to `O=C(c1ccoc1)N1CC[C@H]2[C@H]1CCN2CC1CC1`, for which the cytotoxicity at 10 µM stood at 2.5%.
The same measure for `Cc1cn2c(n1)CCC(NC(=O)Cn1cncn1)C2` (stereo not drawn): -3.86%.
As to `CS(=O)(=O)N[C@@H]1CN(C(=O)c2cnccn2)[C@@H]2CCCO[C@@H]21`, the cytotoxicity at 10 µM is -73.4%.
As for `CCn1ccnc1CNCC1CCCN1c1cccnn1` (stereo not drawn), the cytotoxicity at 10 µM is -1.28%.
For `COCc1nc2ncc3c(=O)n(-c4ccccc4OC)ccc3n2n1` the value was -8.17%.
The same measure for `O=C1CC2(CCN(C(=O)c3csc(-c4ccccc4)n3)C2)C(=O)N1` (stereo not drawn): -1.25%.
On to `COc1ccc(CN2CCC3(CC2)CCN(CC(=O)N(C)C)C3=O)cc1`, for which the cytotoxicity at 10 µM is -0.449%.
Regarding `O=S(=O)(N1CCCC1)N1CCc2sccc2C1`, the cytotoxicity at 10 µM came out at 1.7%.
The same measure for `CCOCC(=O)N1CCC(c2nccn2C)CC1`: -53.4%; for `CN1CCC(NC(=O)Cc2csc(C(C)(C)C)n2)CC1`: -2.37%.
As for `O=C(Nc1ccc(F)cc1-c1nc(C2CC2)no1)N1CC[C@@H](O)C1`, the cytotoxicity at 10 µM was -1.54%.
The same measure for `CCOCCCNC(=O)c1cc(OC)c2ccoc2c1`: 6.51%; for `CCS(=O)(=O)NCC1Cn2nnc(-c3ccccc3)c2CO1` (stereo not drawn): -75.4%; for `CCc1nnc2n1CCN(C(=O)c1cnn(C)c1C1CC1)C2`: -6.93%.
For `COC(=O)C(C)N(Cc1cc(=O)n(C)c(=O)n1C)C1CC1` (stereo not drawn) the value was -0.719%.
For `O=C(CCCOc1ccc(F)cc1F)N1CCCC(n2cccn2)C1` (stereo not drawn) the value was -4.75%; for `Cc1nc[nH]c1CN1CCn2nc(CN3Cc4ccccc4C3)cc2C1`, 3.79%; for `Cc1ccsc1CN1CCC(c2nnc(Cn3cccn3)n2C)CC1`, -2.97%.
In the case of `Cc1cc(C)cc(CN2CCN(Cc3cccc(CCN)c3)CC2=O)c1`, the cytotoxicity at 10 µM was -18.3%.
For `CCC[C@H]1CN(Cc2ccc(N(C)C)nc2)C[C@@H]1NC(=O)CO` the value was 9.23%; for `Cc1ccccc1N1CCN(c2nc(N(C)C)nc3c2CCNC3)CC1`, 8.97%; for `CN(CCO)Cc1nnc(C2CCN(C(=O)c3cc[nH]c3)CC2)n1C`, 1.37%.
With `O=C(c1ccc[nH]1)N1CCCn2c(CN3CCCCC3)nnc2C1`, the cytotoxicity at 10 µM was -106%.
For `Cc1nc(CN2CC(CO)Oc3ccccc32)sc1C` (stereo not drawn) the value was 0.918%; for `c1cnc(NCC2Cn3nnc(-c4ccsc4)c3CO2)nc1` (stereo not drawn), -73.3%.
Turning to `CCCc1nc(N2CCN(CC)CC2)c2c(n1)c(C)nn2CC`, the cytotoxicity at 10 µM was -9.41%.
With `Cc1cccc(CO[C@H]2CO[C@@]3(CCN(S(=O)(=O)N(C)C)C3)C2)n1`, the cytotoxicity at 10 µM came to 7.7%.
For `CC(=O)Nc1nc(C2CCN(C(=O)C3CCC3)CC2)cs1` the value was -2.36%; for `CCCc1nnc(NC(=O)N2CCCC(NC(C)=O)C2)s1` (stereo not drawn), 5.41%.
For `O=C(O)C1(Cc2cccc(Cl)c2)CCCN(c2ncnc3[nH]ccc23)C1` (stereo not drawn) the value was 3.63%.
Take `Cc1nnc(CN2CCCCC2c2nc(-c3ccccc3)no2)s1` (stereo not drawn): the cytotoxicity at 10 µM was -48.5%.
Regarding `c1cncc(CN2CCCn3nnc(CN4CCCC4)c3C2)c1`, the cytotoxicity at 10 µM amounted to 4.78%.
On to `CN(C)C(=O)c1cccc(C2CCN(c3ncccn3)CC2)n1`, for which the cytotoxicity at 10 µM worked out at 1.24%.
Turning to `Cc1nn(C)c(C)c1CN(C)C(=O)c1cccc(CCC(C)(C)O)c1`, the cytotoxicity at 10 µM amounted to 3.13%.
In the case of `N#Cc1ccc(NCC(=O)Nc2ncn(Cc3cccnc3)n2)cc1`, the cytotoxicity at 10 µM was 7.65%.
For `CN(Cc1ccco1)Cc1ccccc1CNC(=O)c1cnccn1`, the cytotoxicity at 10 µM was 17.1%.
The same measure for `O=C(c1cnc(-c2noc3cc(N4CCCC4)ccc23)s1)N1CCCC1`: -3.83%.
